XBP1 UPR activ – activators of adaptive arm of unfolded protein response (XBP1); CHO-XBP1 luciferase reporter, IRE1-XBP1 UPR activation, luminescence; percent of tunicamycin response, DMSO as zero; activation, % at 20 µM; 0.33% of 330,000 active; AID 463104;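 active = versus positive control, 20 µM dose yields 30% or more activation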
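Test system: CHO-XBP1 luciferase reporter cells | Buffer or medium: Serum-containing F12 medium, 10% FBS | Schedule: 6 h compound exposure at 37 °C, 5% CO2 | Detection: Steady-Glo luciferase glow luminescence, 10 min after reagent addition | Read-out basis: Activation, % of tunicamycin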
Tb MetRS inh – Trypanosoma brucei MetRS inhibition. purified T. brucei MetRS, ATP depletion, Kinase-Glo luminescence. inhibition, % at 11.9 µM. 0.4% of 360,000 active. AID 624268;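 active = inhibition above a per-plate cutoff of the control wells' mean inhibition plus 3 SD, cut at about 5.5% in these data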
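Dosing: 11.9 µM single point; system: parasite MetRS enzyme; technique: luminescence of leftover ATP; times: 15 min enzyme-compound preincubation, 2 h reaction, 10 min detection, 25 °C; replicates: each compound tested once; read-out basis: percent inhibition relative to median high and low control wells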
UPR CHOP act – apoptotic UPR (CHOP) activation | activation, % at 10 µM | 0.34% of 330,000 active | CHO-CHOP luciferase reporter, luminescence; percent of tunicamycin response over DMSO baseline | AID 449763;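 active = at 10 µM dose, activation of 40% or more, normalized to positive control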
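Dosing – one dose, 10 µM in 0.5% DMSO · System – CHO-CHOP cells, stable luciferase reporter of PERK-eIF2a-CHOP signalling · Input – 500 cells/well · Control set – tunicamycin 10 µg/mL final as positive, DMSO-only wells as negative · Timing – 6 h compound treatment, 37 °C · Measure – % activation vs tunicamycin · Technique – luminescence read with Steady-Glo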
V-ATPase pH – regulators of yeast V-ATPase proton transport; S. cerevisiae, pHLuorin cytosolic pH fluorescence; response, % at 10 µM; 0.37% of 350,000 active; in the data active = response mostly above about 7.3%, no sharp cut-off; inactive = mostly below about 5.4%; also: actives read high
CHOP inhibitor – CHOP inhibition in unfolded protein response | inhibition, % at 10 µM | 3.8% of 220,000 active | CHO-K1 CHOP-promoter luciferase, tunicamycin-induced, 15-18 h;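 active = compounds that reduced the stress-induced luciferase reporter signal by more than about 70% of percent inhibition, limit read from the data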
Each line names hits and unclear results; the compound was inactive in the other large screens. Shown is part of a subset that was picked to be rich in hits.

Oc1ccc(Cl)cc1/C=C/c1ccc2cccc(O)c2n1	CHOP inhibitor 93.7
c1ccc(CSc2ncnc3c2cnn3Cc2ccccc2)cc1	V-ATPase pH 17
O=C(NNC(=O)c1cc(-c2ccccc2)nc2ccccc12)Nc1cccc(Cl)c1	none
Cc1cc(C(=O)COC(=O)CNC(=O)c2ccccc2)c(C)n1CC1CCCO1 (stereo not drawn)	CHOP inhibitor 90
COc1ccc(NC(=S)NCc2ccccc2Cl)c(OC)c1	V-ATPase pH 21 (no result: CHOP inhibitor)
O=C(COc1ccc2ccccc2c1)Nc1ccc2c3c(cccc13)CC2	CHOP inhibitor 92
Cc1cccc(C)c1NC(=O)C(c1ccc(C#N)cc1)n1c(=O)c(-c2ccco2)nc2ccccc21 (stereo not drawn)	none (no result: XBP1 UPR activ, UPR CHOP act, V-ATPase pH, CHOP inhibitor)
CN1CCN(S(=O)(=O)c2ccc(Sc3nnnn3-c3ccccc3)c([N+](=O)[O-])c2)CC1	CHOP inhibitor 107
CCOC(=O)Cc1ccc(NC(=O)c2ccc(C(C)(C)C)cc2)cc1	CHOP inhibitor 86
COc1cc(SC)ccc1C(=O)NCCOc1c(C)cc(C)cc1C	CHOP inhibitor 91.2
COc1ccc(CC(=O)NC(C)c2ccc(S(N)(=O)=O)cc2)cc1S(=O)(=O)N1CCOCC1 (stereo not drawn)	none (no result: CHOP inhibitor)
Cc1onc(-c2ccccc2)c1C(=O)OCC(=O)Nc1ccc2c(c1)OCO2	none
CCN(C(=O)c1cc2c(=O)[nH]c3ccc(C)cc3c2s1)c1ccccc1C	CHOP inhibitor 96.0
CCCCc1nc2cc(C(=O)N(C)CCc3cn[nH]c3)ccc2o1	V-ATPase pH 14.7 (no result: CHOP inhibitor)
CCOc1cccc(NC(=O)C2CC(=O)N(C)C(=Nc3cccc(F)c3)S2)c1 (stereo not drawn)	CHOP inhibitor 91
CCc1cc2c(=O)n(C(C)C(=O)OC3CCCCC3)cnc2s1 (stereo not drawn)	CHOP inhibitor 72
Cc1cc(C)c2[nH]c(=O)c(CN(Cc3cccnc3)C(=S)NCCCN(C)C)cc2c1	none
Cc1ccc(C(Sc2ccccc2)C(Cn2cncn2)C(=O)c2ccccc2)cc1 (stereo not drawn)	CHOP inhibitor 93.4
CC1CCC(C(C)C)C(=O)/C1=C/c1ccc(N)cc1 (stereo not drawn)	none
CCCCSc1nnc(CCNC(=O)OC(C)(C)C)o1	none
Cc1[nH]n(-c2ccccc2)c(=O)c1/C=N/Nc1nncc(-c2ccccc2)n1	CHOP inhibitor 77.1
Nc1cc(-c2cccc(F)c2)nn1S(=O)(=O)c1cccc2nsnc12	none
COc1cc2c3c(c1)C(C)=CC(C)(C)N3C(=O)C2=O	none
S=C(NCc1ccco1)N1CCN(C(c2ccccc2)c2ccccc2)CC1	CHOP inhibitor 72
CCC1=CC(c2ccccc2)n2ncnc2N1 (stereo not drawn)	V-ATPase pH 14 (no result: CHOP inhibitor)
CC(Oc1ccc(Cl)cc1Cl)C(=O)NCCC1=CCCCC1 (stereo not drawn)	CHOP inhibitor 90.3
CC(C)(NO)/C(=N\O)c1ccc(Cl)cc1	none
O=C(c1cc2ccccc2o1)N1CCN(S(=O)(=O)c2ccccc2)CC1	none (no result: CHOP inhibitor)
CC1(C(=O)NS(=O)(=O)c2cccc(C#N)c2)CCN1C(=O)CC1CCCCC1 (stereo not drawn)	none (no result: XBP1 UPR activ, UPR CHOP act, V-ATPase pH, CHOP inhibitor)
Cc1ccc(C(=O)NNC(=O)CCCN2C(=O)/C(=C/c3ccccc3Cl)SC2=S)cc1	none
COc1ccc(OCCCC(=O)OCC(=O)Nc2ccc(Cl)cn2)cc1	none (no result: CHOP inhibitor)
Cc1nc2c(Br)cc(Br)cc2cc1O	CHOP inhibitor 81
CCOc1ccc(C(=O)Oc2ccc(NC(C)=O)cc2)cc1	CHOP inhibitor 83 (no result: Tb MetRS inh, V-ATPase pH)
CCOC(=O)c1nc(C)nc(Sc2n[nH]c(-c3cc(C(F)(F)F)cc(C(F)(F)F)c3)n2)c1C	CHOP inhibitor 71.9
O=C(Cc1cccc2ccccc12)Nc1c(F)cccc1F	none (no result: CHOP inhibitor)
Cc1ccc(SCc2nc3ccccc3n2CC(=O)Nc2c(C)cccc2C)cc1	CHOP inhibitor 89.6
Cc1cc(C(F)(F)F)c(C#N)c(SCC(=O)Nc2nc3ccccc3s2)n1	none
Cc1onc(-c2ccccc2)c1-c1nnc(-c2ccccc2C(F)(F)F)o1	none
CCN(CC)c1ccc(/C=N/NC(=O)CCC(=O)NCc2ccccc2)c(O)c1	none
COc1ccc(-n2c(C)cc(C(=O)CN3C(=O)c4ccccc4C3=O)c2C)cc1	none
Cc1ccc(OCCC(=O)OCC(=O)Nc2ccc(Cl)cn2)cc1	CHOP inhibitor 74.3
O=C1NN=C(c2ccc(Cl)cc2)CC1c1cccc(Br)c1 (stereo not drawn)	CHOP inhibitor 78
COC1=CC(=O)OC(c2ccc(C(F)(F)F)cc2)C1 (stereo not drawn)	none (no result: XBP1 UPR activ, UPR CHOP act, V-ATPase pH, CHOP inhibitor)
Cc1cccc(OCC(O)Cn2c(=N)n(Cc3ccccc3)c3ccccc32)c1 (stereo not drawn)	none
CCOC(=O)c1[nH]c(COC(=O)c2ccccc2NC(=O)c2ccco2)c(C(=O)OCC)c1C	CHOP inhibitor 81.3
CCOC(=O)N1CCN(c2nc3ccccc3nc2C(C#N)S(=O)(=O)c2ccc(C)cc2)CC1 (stereo not drawn)	none
CCOC(=O)C1=C(O)C(=O)N(Cc2cccnc2)C1c1ccc(OC)cc1 (stereo not drawn)	none
COc1ccc(CNC(=O)c2ccc(-c3c(C)noc3C)c3ccoc23)cc1OC	none (no result: XBP1 UPR activ, UPR CHOP act, V-ATPase pH, CHOP inhibitor)
COc1cc(NC(=O)c2cc3ccccc3cc2O)c(OC)cc1Cl	CHOP inhibitor 83
O=C1CC(c2ccco2)Cc2nc(Nc3nc(-c4ccccc4)c4ccccc4n3)ncc21 (stereo not drawn)	CHOP inhibitor 93
CC(C)(C)c1nc(N2CCN(C(=O)c3ccco3)CC2)c2nnn(Cc3ccccc3)c2n1	CHOP inhibitor 76
CCC1=C(OC(=O)c2ccccc2)C(C)(C)C(c2ccccc2)OC1=O (stereo not drawn)	CHOP inhibitor 93
CCOc1cc(/C=N/NC(=O)COc2ccc(C)cc2)ccc1OC(=O)c1cccs1	none
CC/C(=N\NC(=O)c1ccncc1)C12CC3CC(CC(C3)C1)C2	none
CC(=O)N1CCN(CC(=O)Nc2ccc3c(c2)CCC3)CC1	none
Cc1ccc(Cl)cc1NC(=O)c1cc2ccccc2cc1O	CHOP inhibitor 82
Cc1c(NC(=O)Nc2ccccc2Cl)c(=O)n(-c2ccccc2)n1C	none
FC(F)(F)c1nc(Oc2ccccc2)c2ccccc2n1	CHOP inhibitor 83.1
O=C(COC(=O)/C=C/c1cccc(Cl)c1)NCCC1=CCCCC1	none
OC[C@@H]1CN(Cc2cccnc2)C[C@H](n2cnc3c(N4CCN(c5ccccc5)CC4)ncnc32)O1	none (no result: XBP1 UPR activ, UPR CHOP act, V-ATPase pH, CHOP inhibitor)
CC(C)(C)c1ccc(C(=O)NCC(=O)OCC(=O)Nc2nc(-c3ccc(F)cc3)cs2)cc1	CHOP inhibitor 73.5
CCNC(=S)NNC(=O)CCn1cc(C)cn1	none

From PubChem BioAssay
